Laboratory results taken from ChEMBL document CHEMBL1133135, “Grignard-mediated synthesis and preliminary biological evaluation of novel 3-substituted farnesyl diphosphate analogues” (Bioorg Med Chem Lett, 2000).

Molecular target: Protein farnesyltransferase (Homo sapiens) (UniProt P49354+P49356)
Assay: Relative Vmax for Farnesyltransferase at 10 uM
Format: protein-complex assay
Outline: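 Baculovirus-expressed, purified recombinant mammalian FTase in a continuous fluorometric assay with dansyl-GCVLS-OH peptide cosubstrate, testing each FPP analogue as alternative prenyl donor. Relative Vmax is the Vmax with analogue at 10 μM divided by the Vmax with FPP at 10 μM under the same conditions. Analogue concentrations were checked by phosphate analysis.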

**Q.** With `CCC(C)/C(=C\COP(=O)(O)OP(=O)(O)O)CC/C=C(\C)CCC=C(C)C` (configuration not stated) as the molecule, how does the Krel read?
**A.** The Krel was 0.

**Q.** For `CC(C)=CCC/C(C)=C/CC/C(=C/COP(=O)(O)OP(=O)(O)O)CC(C)C`, which Krel is on record?
**A.** The Krel was 0.

**Q.** `C=C(C)/C(=C\COP(=O)(O)OP(=O)(O)O)CC/C=C(\C)CCC=C(C)C` was tested. Which Krel did it give?
**A.** Its Krel is 0.

**Q.** For `CC(C)=CCC/C(C)=C/CC/C(=C/COP(=O)(O)OP(=O)(O)O)C1CCCC1`, which Krel is on record?
**A.** Its Krel is 0.072.

**Q.** `CC(C)=CCC/C(C)=C/CC/C(=C/COP(=O)(O)OP(=O)(O)O)c1ccc(F)cc1` was tested. Which Krel did it give?
**A.** Its Krel is 0.002.

**Q.** With `CC(C)=CCC/C(C)=C/CC/C(=C/COP(=O)(O)OP(=O)(O)O)C(C)C` as the molecule, how does the Krel read?
**A.** Its Krel is 0.013.

**Q.** With `CCC/C(=C\COP(=O)(O)OP(=O)(O)O)CC/C=C(\C)CCC=C(C)C` as the molecule, how does the Krel read?
**A.** Its Krel is 0.078.

**Q.** How did the Krel turn out when `CC(C)=CCC/C(C)=C/CC/C(=C/COP(=O)(O)OP(=O)(O)O)CC(C)(C)C` was run?
**A.** Its Krel is 0.042.

**Q.** `C=C/C(=C\COP(=O)(O)OP(=O)(O)O)CC/C=C(\C)CCC=C(C)C` was tested. Which Krel did it give?
**A.** The Krel was 0.521.

**Q.** How did the Krel turn out when `C=CC/C(=C\COP(=O)(O)OP(=O)(O)O)CC/C=C(\C)CCC=C(C)C` was run?
**A.** The Krel was 0.053.

Test system: CC(C)=CCC/C(C)=C/CC/C(C)=C/COP(=O)(O)OP(=O)(O)O

**Q.** “Protein farnesyltransferase (Homo sapiens) (from UniProt P49354+P49356)” was tested. Which Km did it give?
**A.** Its Km is 0.107 µM.

Test system: CC(C)=CCC/C(C)=C/CC/C(=C/COP(=O)(O)OP(=O)(O)O)C1CCCC1
Assay: Km for mammalian protein Farnesyltransferase expressed in baculovirus

**Q.** For “Protein farnesyltransferase (Homo sapiens) (from UniProt P49354+P49356)”, which Km is on record?
**A.** Its Km is 0.102 µM.
